Measured values taken from ChEMBL document CHEMBL5058577, “EUbOPEN Chemogenomics Library 2 (Multiplex)” (2022).

Test system: U2OS
Experiment: Multiplex assay against U2OS
Assay type: toxicity, cell-based
Details: human
In short: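 Cells stained live at seeding with Hoechst33342, BioTracker Green Microtubule Cytoskeleton Dye, MitoTracker Red and Annexin V Alexa Fluor 680 were imaged on a CQ1 microscope at 37°C and 5% CO2 after compound addition. Their classification by CellPathfinder machine-learning gating ran from Hoechst high-intensity objects versus normal cells, to healthy, pyknosed or fragmented nuclei among normal cells, to mitotic or apoptotic among pyknosed cells. Tubulin, mitochondrial-mass and membrane-permeability phenotypes are per cents of healthy-nucleus cells.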

[1] = 12 h, 1 µM, compound concentration 1 uM, replicate 1
[2] = 12 h, 1 µM, compound concentration 1 uM, replicate 2
[3] = 12 h, 10 µM, compound concentration 10 uM, replicate 1
[4] = 12 h, 10 µM, compound concentration 10 uM, replicate 2
[5] = 24 h, 1 µM, compound concentration 1 uM, replicate 1
[6] = 24 h, 1 µM, compound concentration 1 uM, replicate 2
[7] = 24 h, 10 µM, compound concentration 10 uM, replicate 1
[8] = 24 h, 10 µM, compound concentration 10 uM, replicate 2
[9] = 48 h, 1 µM, compound concentration 1 uM, replicate 1
[10] = 48 h, 1 µM, compound concentration 1 uM, replicate 2
[11] = 48 h, 10 µM, compound concentration 10 uM, replicate 1
[12] = 48 h, 10 µM, compound concentration 10 uM, replicate 2

Cn1cc(C(=O)OCC2CCN(CCNS(C)(=O)=O)CC2)c2ccccc21
Population Apoptotic (%) [1]: 73% | Population Fragmented Nuclei (%) [1]: 27% | Population Healthy Nuclei (%) [1]: 63% | Population Hoechst High Intensity Objects (%) [1]: 3% | Population Membrane Permeable-Phenotype (%) [1]: 7% | Population Mitochondria Different-Phenotype (%) [1]: 4% | Population Mitotic Cells (%) [1]: 26% | Population Normal (%) [1]: 96% | Population Pyknosed Nuclei (%) [1]: 8% | Population Tubulin-Different-Phenotype (%) [1]: 5% | Total Cell Count [1]: 226 | Population Apoptotic (%) [2]: 77% | Population Fragmented Nuclei (%) [2]: 20% | Population Healthy Nuclei (%) [2]: 71% | Population Hoechst High Intensity Objects (%) [2]: 0% | Population Membrane Permeable-Phenotype (%) [2]: 13% | Population Mitochondria Different-Phenotype (%) [2]: 5% | Population Mitotic Cells (%) [2]: 22% | Population Normal (%) [2]: 100% | Population Tubulin-Different-Phenotype (%) [2]: 6% | Total Cell Count [2]: 110 | Population Apoptotic (%) [3]: 53% | Population Fragmented Nuclei (%) [3]: 36% | Population Healthy Nuclei (%) [3]: 58% | Population Hoechst High Intensity Objects (%) [3]: 0% | Population Membrane Permeable-Phenotype (%) [3]: 10% | Population Mitochondria Different-Phenotype (%) [3]: 5% | Population Mitotic Cells (%) [3]: 46% | Population Normal (%) [3]: 99% | Population Pyknosed Nuclei (%) [3]: 5% | Population Tubulin-Different-Phenotype (%) [3]: 5% | Total Cell Count [3]: 252 | Population Apoptotic (%) [4]: 57% | Population Fragmented Nuclei (%) [4]: 18% | Population Healthy Nuclei (%) [4]: 76% | Population Hoechst High Intensity Objects (%) [4]: 1% | Population Membrane Permeable-Phenotype (%) [4]: 17% | Population Mitochondria Different-Phenotype (%) [4]: 13% | Population Mitotic Cells (%) [4]: 42% | Population Normal (%) [4]: 98% | Population Tubulin-Different-Phenotype (%) [4]: 9% | Total Cell Count [4]: 137 | Population Apoptotic (%) [5]: 95% | Population Fragmented Nuclei (%) [5]: 26% | Population Healthy Nuclei (%) [5]: 65% | Population Hoechst High Intensity Objects (%) [5]: 2% | Population Membrane Permeable-Phenotype (%) [5]: 4% | Population Mitochondria Different-Phenotype (%) [5]: 2% | Population Mitotic Cells (%) [5]: 4% | Population Normal (%) [5]: 97% | Population Pyknosed Nuclei (%) [5]: 8% | Population Tubulin-Different-Phenotype (%) [5]: 3% | Total Cell Count [5]: 263 | Population Apoptotic (%) [6]: 100% | Population Fragmented Nuclei (%) [6]: 17% | Population Healthy Nuclei (%) [6]: 78% | Population Hoechst High Intensity Objects (%) [6]: 0% | Population Membrane Permeable-Phenotype (%) [6]: 10% | Population Mitochondria Different-Phenotype (%) [6]: 5% | Population Mitotic Cells (%) [6]: 0% | Population Normal (%) [6]: 100% | Population Pyknosed Nuclei (%) [6]: 4% | Population Tubulin-Different-Phenotype (%) [6]: 6% | Total Cell Count [6]: 144 | Population Apoptotic (%) [7]: 92% | Population Fragmented Nuclei (%) [7]: 33% | Population Healthy Nuclei (%) [7]: 61% | Population Hoechst High Intensity Objects (%) [7]: 2% | Population Membrane Permeable-Phenotype (%) [7]: 11% | Population Mitochondria Different-Phenotype (%) [7]: 5% | Population Mitotic Cells (%) [7]: 7% | Population Normal (%) [7]: 97% | Population Pyknosed Nuclei (%) [7]: 4% | Population Tubulin-Different-Phenotype (%) [7]: 4% | Total Cell Count [7]: 281 | Population Apoptotic (%) [8]: 64% | Population Fragmented Nuclei (%) [8]: 16% | Population Healthy Nuclei (%) [8]: 73% | Population Hoechst High Intensity Objects (%) [8]: 1% | Population Membrane Permeable-Phenotype (%) [8]: 12% | Population Mitochondria Different-Phenotype (%) [8]: 8% | Population Mitotic Cells (%) [8]: 35% | Population Normal (%) [8]: 98% | Population Pyknosed Nuclei (%) [8]: 9% | Population Tubulin-Different-Phenotype (%) [8]: 8% | Total Cell Count [8]: 150 | Population Apoptotic (%) [9]: 91% | Population Fragmented Nuclei (%) [9]: 20% | Population Healthy Nuclei (%) [9]: 69% | Population Hoechst High Intensity Objects (%) [9]: 1% | Population Membrane Permeable-Phenotype (%) [9]: 8% | Population Mitochondria Different-Phenotype (%) [9]: 3% | Population Mitotic Cells (%) [9]: 8% | Population Normal (%) [9]: 98% | Population Pyknosed Nuclei (%) [9]: 9% | Population Tubulin-Different-Phenotype (%) [9]: 5% | Total Cell Count [9]: 372 | Population Apoptotic (%) [10]: 57% | Population Fragmented Nuclei (%) [10]: 13% | Population Healthy Nuclei (%) [10]: 75% | Population Hoechst High Intensity Objects (%) [10]: 2% | Population Membrane Permeable-Phenotype (%) [10]: 6% | Population Mitochondria Different-Phenotype (%) [10]: 5% | Population Mitotic Cells (%) [10]: 42% | Population Normal (%) [10]: 97% | Population Pyknosed Nuclei (%) [10]: 10% | Population Tubulin-Different-Phenotype (%) [10]: 4% | Total Cell Count [10]: 182 | Population Apoptotic (%) [11]: 88% | Population Fragmented Nuclei (%) [11]: 30% | Population Healthy Nuclei (%) [11]: 58% | Population Hoechst High Intensity Objects (%) [11]: 1% | Population Membrane Permeable-Phenotype (%) [11]: 9% | Population Mitochondria Different-Phenotype (%) [11]: 4% | Population Mitotic Cells (%) [11]: 11% | Population Normal (%) [11]: 98% | Population Pyknosed Nuclei (%) [11]: 10% | Population Tubulin-Different-Phenotype (%) [11]: 7% | Total Cell Count [11]: 341 | Population Apoptotic (%) [12]: 75% | Population Fragmented Nuclei (%) [12]: 9% | Population Healthy Nuclei (%) [12]: 79% | Population Hoechst High Intensity Objects (%) [12]: 3% | Population Membrane Permeable-Phenotype (%) [12]: 13% | Population Mitochondria Different-Phenotype (%) [12]: 6% | Population Mitotic Cells (%) [12]: 25% | Population Normal (%) [12]: 97% | Population Tubulin-Different-Phenotype (%) [12]: 5% | Total Cell Count [12]: 200
